Data taken from ChEMBL document CHEMBL1157588, “Searching for multi-target antipsychotics: Discovery of orally active heterocyclic N-phenylpiperazine ligands of D2-like and 5-HT1A receptors” (Bioorg Med Chem, 2010).
Activity calls are given as the source filed them. The rule behind the calls is not given here.

test system: Mus musculus; assay: Toxicity in CF1 mouse assessed as induction of motor impairment by measuring permanence time at 4 mg/kg, po by rotarod test (reference value: 241.4 +/- 18.0 sec); type: organism-based; set-up: dose 4 mg/kg, route oral; conditions: in vivo, 0.005 h

Row | Structure (SMILES) | Time [s]
1 | O=C(CCCN1CCC(O)(c2ccc(Cl)cc2)CC1)c1ccc(F)cc1 [HALOPERIDOL] | 73.5

test system: Mus musculus; assay: Toxicity in CF1 mouse assessed as induction of catalepsy by measuring time spent on elevated wood bar at 4 mg/kg, po after 30 mins (reference value: 1.8 +/- 1.1 sec); type: organism-based; set-up: dose 4 mg/kg, route oral; conditions: in vivo, 0.5 h

Row | Structure (SMILES) | Time [s]
2 | O=C(CCCN1CCC(O)(c2ccc(Cl)cc2)CC1)c1ccc(F)cc1 [HALOPERIDOL] | 54.4

species on record: Rattus norvegicus; assay: Selectivity index, ratio of Ki for Wistar rat striatum D2-like receptor to Ki for Wistar rat hippocampus 5HT1A receptor; type: tissue-based; conditions: not given

Row | Structure (SMILES) | Ratio Ki
3 | Clc1ccc(N2CCN(Cc3cnn(-c4ccccc4)c3)CC2)cc1 | 9.89
4 | Fc1ccc(N2CCN(Cc3cn(-c4ccccc4)nn3)CC2)cc1 | 1.32

Now from value to compound:

Row | Ratio Ki | Structure (SMILES)
5 | 1.21 | Clc1ccc(-n2cc(CN3CCN(c4ccccc4)CC3)cn2)cc1
6 | 4.42 | Fc1ccc(N2CCN(Cc3cnn(-c4ccccc4)c3)CC2)cc1
7 | 2.31 | c1ccc(N2CCN(Cc3cnn(-c4ccccc4)c3)CC2)cc1

test system: Mus musculus; assay: Toxicity in CF1 mouse assessed as induction of catalepsy by measuring time spent on elevated wood bar at 4 mg/kg, po after 90 mins (reference value: 2.4 +/- 2.6 sec); type: organism-based; set-up: dose 4 mg/kg, route oral; conditions: in vivo, 1.5 h

Row | Structure (SMILES) | Time [s]
8 | O=C(CCCN1CCC(O)(c2ccc(Cl)cc2)CC1)c1ccc(F)cc1 [HALOPERIDOL] | 105

test system: Mus musculus; assay: Toxicity in CF1 mouse assessed as induction of catalepsy by measuring time spent on elevated wood bar at 4 mg/kg, po after 60 mins (reference value: 2.7 +/- 2.9 sec); type: organism-based; set-up: dose 4 mg/kg, route oral; conditions: in vivo, 1 h

Row | Structure (SMILES) | Time [s]
9 | O=C(CCCN1CCC(O)(c2ccc(Cl)cc2)CC1)c1ccc(F)cc1 [HALOPERIDOL] | 89.7

test system: Mus musculus; assay: Toxicity in CF1 mouse assessed as induction of catalepsy by measuring time spent on elevated wood bar at 15 mg/kg, po after 90 mins (reference value: 2.4 +/- 2.6 sec); type: organism-based; set-up: dose 15 mg/kg, route oral; conditions: in vivo, 1.5 h

Row | Structure (SMILES) | Time [s]
10 | Clc1ccc(-n2cc(CN3CCN(c4ccccc4)CC3)cn2)cc1 | 32.2

test system: Mus musculus; assay: Toxicity in CF1 mouse assessed as induction of catalepsy by measuring time spent on elevated wood bar at 15 mg/kg, po after 60 mins (reference value: 2.7 +/- 2.9 sec); type: organism-based; set-up: dose 15 mg/kg, route oral; conditions: in vivo, 1 h

Row | Structure (SMILES) | Time [s]
11 | Clc1ccc(-n2cc(CN3CCN(c4ccccc4)CC3)cn2)cc1 | 23.6

test system: Mus musculus; assay: Toxicity in CF1 mouse assessed as induction of catalepsy by measuring time spent on elevated wood bar at 30 mg/kg, po after 30 mins (reference value: 1.8 +/- 1.1 sec); type: organism-based; set-up: dose 30 mg/kg, route oral; conditions: in vivo, 0.5 h

Row | Structure (SMILES) | Time [s]
12 | Clc1ccc(-n2cc(CN3CCN(c4ccccc4)CC3)cn2)cc1 | 3.9

test system: Mus musculus; assay: Antipsychotic activity in CF1 mouse assessed as reduction in apomorphine-induced climbing at 15 mg/kg, po; type: functional, organism-based; set-up: dose 15 mg/kg; conditions: not given
How it was run: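 Adult male CF1 mice (25–35 g) dosed orally (10 mL/kg), then held 30 min in metal-bar cages before apomorphine 4 mg/kg sc (5 mL/kg) or vehicle. Climbing scored 0–4 at 5, 10, 15, 20, 25 and 30 min after apomorphine; index is the sum of scores per animal. Mean + SEM, n = 08–13, ANOVA with post-hoc test.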

Row | Structure (SMILES) | inhibition
13 | Clc1ccc(-n2cc(CN3CCN(c4ccccc4)CC3)cn2)cc1 | Active
14 | Fc1ccc(N2CCN(Cc3cnn(-c4ccccc4)c3)CC2)cc1 | inactive
15 | c1ccc(N2CCN(Cc3cnn(-c4ccccc4)c3)CC2)cc1 | inactive

biological target: not listed separately; assay: Displacement of [3H]nemonapride from D2-like receptor in Wistar rat striatum homogenate; type: tissue-based; conditions: not given
How it was run: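 Rat striatal membranes (50 µg protein) incubated 60 min at 37 °C with 0.1 nM [3H]-nemonapride in 50 mM Tris–HCl pH 7.4 with 120 mM NaCl, 5 mM KCl, 5 mM MgCl2, 1.5 mM CaCl2 and 1 mM EDTA. Nonspecific binding defined by 30 µM (–)sulpiride. Filtration, scintillation counting.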

Row | Structure (SMILES) | Ki [nM]
16 | Clc1ccc(N2CCN(Cc3cnn(-c4ccccc4)c3)CC2)cc1 | 3740
17 | Fc1ccc(N2CCN(Cc3cn(-c4ccccc4)nn3)CC2)cc1 | 1980

The next lines start with the values.

Row | Ki [nM] | Structure (SMILES)
18 | 110 | Clc1ccc(-n2cc(CN3CCN(c4ccccc4)CC3)cn2)cc1
19 | 510 | Fc1ccc(N2CCN(Cc3cnn(-c4ccccc4)c3)CC2)cc1
20 | 110 | c1ccc(N2CCN(Cc3cnn(-c4ccccc4)c3)CC2)cc1

species on record: Rattus norvegicus; assay: Selectivity index, ratio of Ki for Wistar rat striatum D2-like receptor to Ki for Wistar rat cortex 5HT2A receptor; conditions: not given

Row | Structure (SMILES) | Ratio Ki
21 | Clc1ccc(N2CCN(Cc3cnn(-c4ccccc4)c3)CC2)cc1 | 4.04
22 | Fc1ccc(N2CCN(Cc3cn(-c4ccccc4)nn3)CC2)cc1 | 0.6

Continued, values first:

Row | Ratio Ki | Structure (SMILES)
23 | 0.05 | Clc1ccc(-n2cc(CN3CCN(c4ccccc4)CC3)cn2)cc1
24 | 0.48 | Fc1ccc(N2CCN(Cc3cnn(-c4ccccc4)c3)CC2)cc1
25 | 0.06 | c1ccc(N2CCN(Cc3cnn(-c4ccccc4)c3)CC2)cc1

biological target: 5-hydroxytryptamine receptor 2A (Rattus norvegicus, UniProt P14842); assay: Displacement of [3H]ketanserin from 5HT2A receptor in Wistar rat cortex homogenate; conditions: not given
Sequence (P14842 whole entry): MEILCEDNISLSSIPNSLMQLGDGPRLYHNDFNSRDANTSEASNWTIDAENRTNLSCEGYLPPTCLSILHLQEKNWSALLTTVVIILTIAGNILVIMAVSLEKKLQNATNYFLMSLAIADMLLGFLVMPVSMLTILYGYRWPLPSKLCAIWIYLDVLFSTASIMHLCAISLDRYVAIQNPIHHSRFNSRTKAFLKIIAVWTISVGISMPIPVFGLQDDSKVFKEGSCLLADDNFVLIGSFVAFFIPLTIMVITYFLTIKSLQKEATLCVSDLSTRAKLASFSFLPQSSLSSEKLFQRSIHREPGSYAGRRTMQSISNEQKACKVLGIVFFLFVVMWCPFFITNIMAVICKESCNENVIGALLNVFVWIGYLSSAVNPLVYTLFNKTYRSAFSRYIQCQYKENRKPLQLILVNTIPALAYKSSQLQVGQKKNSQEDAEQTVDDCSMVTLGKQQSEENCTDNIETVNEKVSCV

Row | Structure (SMILES) | Ki [nM]
26 | Clc1ccc(N2CCN(Cc3cnn(-c4ccccc4)c3)CC2)cc1 | 920
27 | Fc1ccc(N2CCN(Cc3cn(-c4ccccc4)nn3)CC2)cc1 | 3320

Second part, the compound after the results:

Row | Ki [nM] | Structure (SMILES)
28 | 2320 | Clc1ccc(-n2cc(CN3CCN(c4ccccc4)CC3)cn2)cc1
29 | 1040 | Fc1ccc(N2CCN(Cc3cnn(-c4ccccc4)c3)CC2)cc1
30 | 1750 | c1ccc(N2CCN(Cc3cnn(-c4ccccc4)c3)CC2)cc1

biological target: T1, 5-hydroxytryptamine receptor 1A (Rattus norvegicus, UniProt P19327); assay: Displacement of [3H]-8-OH-DPAT from 5HT1A receptor in Wistar rat hippocampus homogenate; type: tissue-based; conditions: not given
T1 sequence (P19327 whole entry): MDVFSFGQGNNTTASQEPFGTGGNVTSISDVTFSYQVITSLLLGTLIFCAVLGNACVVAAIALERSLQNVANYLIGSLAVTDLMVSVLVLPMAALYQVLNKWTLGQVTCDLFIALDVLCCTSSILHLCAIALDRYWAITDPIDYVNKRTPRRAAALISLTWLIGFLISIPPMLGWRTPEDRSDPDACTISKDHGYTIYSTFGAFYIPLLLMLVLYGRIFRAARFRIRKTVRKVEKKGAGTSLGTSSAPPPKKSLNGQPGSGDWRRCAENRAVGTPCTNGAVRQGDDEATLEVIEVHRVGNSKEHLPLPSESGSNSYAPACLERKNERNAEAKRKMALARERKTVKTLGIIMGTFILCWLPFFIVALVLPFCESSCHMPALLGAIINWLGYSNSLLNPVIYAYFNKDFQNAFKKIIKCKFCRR
How it was run: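 Rat hippocampal membranes (50 µg protein) incubated 15 min at 37 °C with 1 nM [3H]-8-OH-DPAT in 50 mM Tris–HCl pH 7.4 with 1 mM CaCl2, 1 mM MnCl2 and 10 µM pargyline. Nonspecific binding by 10 µM serotonin. Top test concentration 30 or 10 µM.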

Row | Structure (SMILES) | Ki [nM]
31 | Clc1ccc(N2CCN(Cc3cnn(-c4ccccc4)c3)CC2)cc1 | 380
32 | Fc1ccc(N2CCN(Cc3cn(-c4ccccc4)nn3)CC2)cc1 | 1500

Next, values leading:

Row | Ki [nM] | Structure (SMILES)
33 | 90 | Clc1ccc(-n2cc(CN3CCN(c4ccccc4)CC3)cn2)cc1
34 | 120 | Fc1ccc(N2CCN(Cc3cnn(-c4ccccc4)c3)CC2)cc1
35 | 50 | c1ccc(N2CCN(Cc3cnn(-c4ccccc4)c3)CC2)cc1

test system: Mus musculus; assay: Toxicity in CF1 mouse assessed as induction of motor impairment by measuring permanence time at 15 mg/kg, po by rotarod test (reference value: 241.4 +/- 18.0 sec); type: organism-based; set-up: dose 15 mg/kg, route oral; conditions: in vivo, 0.005 h

Row | Structure (SMILES) | Time [s]
36 | Clc1ccc(-n2cc(CN3CCN(c4ccccc4)CC3)cn2)cc1 | 149.3

test system: Mus musculus; assay: Toxicity in CF1 mouse assessed as induction of catalepsy by measuring time spent on elevated wood bar at 30 mg/kg, po after 90 mins (reference value: 2.4 +/- 2.6 sec); type: organism-based; set-up: dose 30 mg/kg, route oral; conditions: in vivo, 1.5 h

Row | Structure (SMILES) | Time [s]
37 | Clc1ccc(-n2cc(CN3CCN(c4ccccc4)CC3)cn2)cc1 | 10.5

species on record: Rattus norvegicus; assay: Selectivity index, ratio of Ki for Wistar rat hippocampus 5HT1A receptor to Ki for Wistar rat cortex 5HT2A receptor; type: tissue-based; conditions: not given

Row | Structure (SMILES) | Ratio Ki
38 | Clc1ccc(N2CCN(Cc3cnn(-c4ccccc4)c3)CC2)cc1 | 0.41
39 | Fc1ccc(N2CCN(Cc3cn(-c4ccccc4)nn3)CC2)cc1 | 0.45

Further lines, results first:

Row | Ratio Ki | Structure (SMILES)
40 | 0.04 | Clc1ccc(-n2cc(CN3CCN(c4ccccc4)CC3)cn2)cc1
41 | 0.12 | Fc1ccc(N2CCN(Cc3cnn(-c4ccccc4)c3)CC2)cc1
42 | 0.03 | c1ccc(N2CCN(Cc3cnn(-c4ccccc4)c3)CC2)cc1

test system: Mus musculus; assay: Toxicity in CF1 mouse assessed as induction of catalepsy by measuring time spent on elevated wood bar at 15 mg/kg, po after 30 mins (reference value: 1.8 +/- 1.1 sec); type: organism-based; set-up: dose 15 mg/kg, route oral; conditions: in vivo, 0.5 h

Row | Structure (SMILES) | Time [s]
43 | Clc1ccc(-n2cc(CN3CCN(c4ccccc4)CC3)cn2)cc1 | 5.6

test system: Mus musculus; assay: Toxicity in CF1 mouse assessed as induction of catalepsy by measuring time spent on elevated wood bar at 30 mg/kg, po after 60 mins (reference value: 2.7 +/- 2.9 sec); type: organism-based; set-up: dose 30 mg/kg, route oral; conditions: in vivo, 1 h

Row | Structure (SMILES) | Time [s]
44 | Clc1ccc(-n2cc(CN3CCN(c4ccccc4)CC3)cn2)cc1 | 13.4
